Converted amounts (≈) assume the structure as drawn.
What was measured:
Assay type in all cases: functional
Candida albicans = test: Antifungal activity against Candida albicans by broth microdilution method
Procedure, shortened: (§1)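 Fungal panel of Candida albicans, Candida parapsilosis, Aspergillus niger and Cryptococcus neoformans, tested in vitro by standard NCCLS broth microdilution. The yeast susceptibility reference cited is M27-A.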

Cryptococcus neoformans = test: Antimicrobial activity against Cryptococcus neoformans by broth microdilution method; procedure, shortened: as §1
Staphylococcus aureus = test: Antibacterial activity against Staphylococcus aureus by broth microdilution method
Procedure, shortened: (§2)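 In vitro broth microdilution following the NCCLS standard for bacteria (M7-A5). The test panel was Bacillus subtilis, Staphylococcus aureus, Klebsiella pneumoniae and Pseudomonas aeruginosa.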

Pseudomonas aeruginosa = test: Antibacterial activity against Pseudomonas aeruginosa by broth microdilution method; procedure, shortened: as §2
Aspergillus niger = test: Antifungal activity against Aspergillus niger by broth microdilution method; procedure, shortened: as §1
Bacillus subtilis = test: Antibacterial activity against Bacillus subtilis by broth microdilution method; procedure, shortened: as §2
Candida parapsilosis = test: Antifungal activity against Candida parapsilosis by broth microdilution method; settings: Lodderomyces parapsilosis; procedure, shortened: as §1
Klebsiella pneumoniae = test: Antibacterial activity against Klebsiella pneumoniae by broth microdilution method; procedure, shortened: as §2

SMILES	MIC90 (Candida albicans) [µg/mL]	MIC90 (Cryptococcus neoformans) [µg/mL]	MIC90 (Staphylococcus aureus) [µg/mL]	MIC90 (Pseudomonas aeruginosa) [µg/mL]	MIC90 (Aspergillus niger) [µg/mL]	MIC90 (Bacillus subtilis) [µg/mL]	MIC90 (Candida parapsilosis) [µg/mL]	MIC90 (Klebsiella pneumoniae) [µg/mL]
CON=C1C2C(c3cccc(Br)c3)NC(c3cccc(Br)c3)C1C(c1cccc(Br)c1)NC2c1cccc(Br)c1 (centres undefined)	> 128	> 128	> 128	> 128	> 128	> 128	> 128	> 128
CON=C1C2C(c3ccc(C(C)C)cc3)NC(c3ccc(C(C)C)cc3)C1C(c1ccc(C(C)C)cc1)NC2c1ccc(C(C)C)cc1 (centres undefined)	128 (≈ 199 µM)	> 128	128 (≈ 199 µM)	16 (≈ 24.9 µM)	128 (≈ 199 µM)	> 128	8 (≈ 12.5 µM)	128 (≈ 199 µM)
ON=C1C2C(c3ccc(Cl)cc3)NC(c3ccc(Cl)cc3)C1C(c1ccc(Cl)cc1)NC2c1ccc(Cl)cc1 (centres undefined)	8 (≈ 13.4 µM)	> 128	64 (≈ 107 µM)	32 (≈ 53.6 µM)	64 (≈ 107 µM)	> 128	128 (≈ 214 µM)	16 (≈ 26.8 µM)
CCOc1ccc(C2NC(c3ccc(OCC)cc3)C3C(=NOC)C2C(c2ccc(OCC)cc2)NC3c2ccc(OCC)cc2)cc1 (centres undefined)	> 128	16 (≈ 24.6 µM)	> 128	32 (≈ 49.2 µM)	8 (≈ 12.3 µM)	> 128	128 (≈ 197 µM)	32 (≈ 49.2 µM)
Cc1ccc(C2NC(c3ccc(C)cc3)C3C(=NO)C2C(c2ccc(C)cc2)NC3c2ccc(C)cc2)cc1 (centres undefined)	64 (≈ 124 µM)	> 128	> 128	32 (≈ 62.1 µM)	> 128	> 128	32 (≈ 62.1 µM)	> 128
ON=C1C2C(c3ccccc3)NC(c3ccccc3)C1C(c1ccccc1)NC2c1ccccc1 (centres undefined)	> 128	> 128	> 128	> 128	> 128	> 128	> 128	> 128
COc1ccc(C2NC(c3ccc(OC)cc3)C3C(=NO)C2C(c2ccc(OC)cc2)NC3c2ccc(OC)cc2)cc1 (centres undefined)	> 128	64 (≈ 110 µM)	64 (≈ 110 µM)	16 (≈ 27.6 µM)	16 (≈ 27.6 µM)	> 128	64 (≈ 110 µM)	64 (≈ 110 µM)
C=CCOc1ccc(C2NC(c3ccc(OCC=C)cc3)C3C(=NO)C2C(c2ccc(OCC=C)cc2)NC3c2ccc(OCC=C)cc2)cc1 (centres undefined)	> 128	> 128	> 128	> 128	64 (≈ 93.6 µM)	128 (≈ 187 µM)	64 (≈ 93.6 µM)	64 (≈ 93.6 µM)
CC(C)c1ccc(C2NC(c3ccc(C(C)C)cc3)C3C(=NO)C2C(c2ccc(C(C)C)cc2)NC3c2ccc(C(C)C)cc2)cc1 (centres undefined)	> 128	> 128	128 (≈ 204 µM)	16 (≈ 25.5 µM)	> 128	> 128	32 (≈ 51 µM)	128 (≈ 204 µM)
CON=C1C2C(c3ccccc3Br)NC(c3ccccc3Br)C1C(c1ccccc1Br)NC2c1ccccc1Br (centres undefined)	> 128	> 128	> 128	> 128	> 128	> 128	64 (≈ 81.1 µM)	> 128
CON=C1C2C(c3cccc(Cl)c3)NC(c3cccc(Cl)c3)C1C(c1cccc(Cl)c1)NC2c1cccc(Cl)c1 (centres undefined)	> 128	> 128	> 128	> 128	64 (≈ 105 µM)	> 128	> 128	64 (≈ 105 µM)
CON=C1C2C(c3ccc(OCc4ccccc4)cc3)NC(c3ccc(OCc4ccccc4)cc3)C1C(c1ccc(OCc3ccccc3)cc1)NC2c1ccc(OCc2ccccc2)cc1 (centres undefined)	> 128	> 128	> 128	> 128	64 (≈ 71.3 µM)	> 128	> 128	64 (≈ 71.3 µM)
CON=C1C2C(c3ccc(Br)cc3)NC(c3ccc(Br)cc3)C1C(c1ccc(Br)cc1)NC2c1ccc(Br)cc1 (centres undefined)	> 128	> 128	> 128	> 128	> 128	64 (≈ 81.1 µM)	16 (≈ 20.3 µM)	> 128
CCCCOc1ccc(C2NC(c3ccc(OCCCC)cc3)C3C(=NO)C2C(c2ccc(OCCCC)cc2)NC3c2ccc(OCCCC)cc2)cc1 (centres undefined)	> 128	32 (≈ 42.8 µM)	> 128	64 (≈ 85.6 µM)	32 (≈ 42.8 µM)	> 128	> 128	64 (≈ 85.6 µM)
OC(Cn1cncn1)(Cn1cncn1)c1ccc(F)cc1F [FLUCONAZOLE]	1 (≈ 3.27 µM)	2 (≈ 6.53 µM)			4 (≈ 13.1 µM)		2 (≈ 6.53 µM)	
CON=C1C2C(c3ccc(F)cc3)NC(c3ccc(F)cc3)C1C(c1ccc(F)cc1)NC2c1ccc(F)cc1 (centres undefined)	2 (≈ 3.67 µM)	32 (≈ 58.7 µM)	8 (≈ 14.7 µM)	4 (≈ 7.33 µM)	2 (≈ 3.67 µM)	64 (≈ 117 µM)	> 128	16 (≈ 29.3 µM)

Reference: ChEMBL document CHEMBL1268976, “Stereocontrolled facile synthesis and antimicrobial activity of oximes and oxime ethers of diversely substituted bispidines” (2010)
